# Screens: PubChem, Broad Institute
# T cruzi growth-1: blocks T. cruzi growth in NIH3T3 culture | actives 5.9% (n = 77,000) | AID 624255 | T. cruzi beta-gal in NIH3T3, GalScreen luminescence, 90 h | inhibition, % at 8.34 µM;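 active = mean inhibition above about 93%, with at least 55% of replicates each passing it, limit read from the data, passing the limit was not always enough; inconclusive = only one of those two conditions holds; inactive = neither condition holds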
# Pf Dd2 inh: blocks growth of Plasmodium falciparum Dd2 parasites; P. falciparum Dd2 growth, SYBR Green, 72 h; active compounds read low; actives 2.3% (n = 94,000); AID 1159554; activity change, % at 10 µM; in the data active = activity change below about -80%; inconclusive = no clear call, values can overlap the other calls
# KDM4C inh: inhibitors of human demethylase GASC-1 KDM4C | Q9H3R0 | GST-KDM4C 2-372, H3K9me3 peptide, LANCE TR-FRET | inhibition, % at 12.5 µM | actives 0.15% (n = 96,000);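 active = mean replicate inhibition above about 25%, with at least 55% of replicates also reaching it, limit read from the data, passing the limit was not always enough; inconclusive = only one of those two conditions met; inactive = neither condition met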
# Target sequence (Q9H3R0 2-372 limits assumed): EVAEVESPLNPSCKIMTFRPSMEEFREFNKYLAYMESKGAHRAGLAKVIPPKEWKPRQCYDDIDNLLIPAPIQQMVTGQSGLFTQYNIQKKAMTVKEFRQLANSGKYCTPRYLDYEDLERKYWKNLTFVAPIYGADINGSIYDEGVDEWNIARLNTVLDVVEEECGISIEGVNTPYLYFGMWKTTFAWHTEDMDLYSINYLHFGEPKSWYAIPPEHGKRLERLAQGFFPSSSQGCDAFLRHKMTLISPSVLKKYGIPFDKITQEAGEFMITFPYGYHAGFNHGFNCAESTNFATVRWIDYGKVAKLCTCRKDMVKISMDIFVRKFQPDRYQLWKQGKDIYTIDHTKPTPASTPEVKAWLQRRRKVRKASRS
#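 Test system: N-terminal GST-fused human GASC-1 (KDM4C) fragment, residues 2-372; quantity: GASC-1 enzyme at 10 nM final in reaction; dosing: single dose; schedule: 30 min demethylation and 1 h detection at room temperature; signal: LANCE TR-FRET, excitation 340 nm, emissions 618 and 671 nm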
# IDH1 R132H inh: inhibitors of human IDH1 R132H; actives 0.18% (n = 70,000); O75874; inhibition, % at 10 µM; AID 624101; IDH1 R132H reductase, diaphorase/resazurin fluorescence, 60 min; in the data active = inhibition above about 34%; inconclusive = no clear call, values can overlap the other calls; inactive = below about 11%;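 also: 0% = DMSO and 100% = no enzyme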
# T cruzi growth-2: inhibitors of T. cruzi proliferation; shares compounds with T cruzi growth-1; actives 72% (n = 5,600); T. cruzi beta-gal in NIH3T3, GalScreen luminescence, 90 h; AID 651739; inhibition, % at 8.35 µM;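 active = mean replicate inhibition above about 95% and at least 55% of replicates individually reaching it, limit read from the data; inconclusive = only one of the two criteria is met; inactive = neither criterion is met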
# T cruzi growth-3: inhibitors of T. cruzi proliferation; shares compounds with T cruzi growth-1; T. cruzi beta-gal in NIH3T3, GalScreen luminescence, 90 h; inhibition, % at 2.09 µM; actives 21% (n = 5,600);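 active = mean inhibition above about 95%, with at least 55% of replicates also reaching it, limit read from the data; inconclusive = meets just one of the two conditions; inactive = meets neither condition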;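 also: plate controls were neutral control median for no effect and positive control median for full effect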
# NIH3T3 tox: kills mouse NIH/3T3 fibroblasts. actives 14% (n = 5,600). cytotoxicity (signal decrease), % at 8.35 µM. shares compounds with T cruzi growth-1. NIH/3T3 viability, CellTiter-Glo ATP luminescence, 90 h;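 active = mean signal decrease across replicates above about 35% based on untreated-well scatter, with enough replicates individually passing, limit read from the data; inconclusive = no rule stated though some were filed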;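 also: 0% = median of neutral control wells and 100% = median of positive control wells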
# 3T3 cytotox 2: cytotoxicity in mouse NIH/3T3 fibroblasts. shares compounds with T cruzi growth-1. NIH/3T3 viability, CellTiter-Glo ATP luminescence, 90 h. inhibition, % at 24.9 µM. actives 56% (n = 5,600). AID 651744;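 active = mean loss of cell viability signal at or above a set limit, and enough replicates individually reaching it; inconclusive = meets only the mean limit or only the replicate share; inactive = meets neither condition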;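 also: 0% = median of neutral control wells and 100% = median of positive control wells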
# Active calls of the source: *; ? = inconclusive; / = no result given. A selection: hits, their analogues and other compounds. The true share with any hit is near 5.9%.
SMILES,T cruzi growth-1,Pf Dd2 inh,KDM4C inh,IDH1 R132H inh,T cruzi growth-2,T cruzi growth-3,NIH3T3 tox,3T3 cytotox 2
COc1cc(NC(=O)CCCN2C(=O)c3ccccc3C2=O)c(OC)cc1Cl,/,/,/,0,/,/,/,/
Cc1ccc(S(=O)(=O)N(C)C[C@@H]2OCc3ccccc3-c3ccccc3C(=O)N([C@@H](C)CO)C[C@H]2C)cc1,48,-56,1,/,/,/,/,/
C[C@H](O)C#Cc1ccc([C@H]2[C@H]3CN(S(=O)(=O)c4ccccc4)CCCCN3[C@H]2CO)cc1,?,-9,-1,/,97*,20,3,6
O=C(C1CCC1)N1CC2(C1)[C@@H](c1ccccc1)[C@H](CO)N2C(=O)c1cccnc1,/,19,-1,/,/,/,/,/
C[C@@H]1CN([C@@H](C)CO)C(=O)c2cc(NC(=O)Nc3ccc(F)cc3)ccc2O[C@@H](C)CCCCO[C@@H]1CN(C)Cc1ccc(C(F)(F)F)cc1,101*,-76,0,/,105*,114*,21,3
O=C(NCC(F)(F)F)[C@@H]1[C@@H](CO)[C@@H]2Cn3c(cccc3=O)[C@H]1N2CCC(F)(F)F,/,71,-1,/,/,/,/,/
C[C@@H]1CN([C@@H](C)CO)S(=O)(=O)c2ccc(C3=CCCCC3)cc2O[C@@H]1CN(C)Cc1ccccc1,122*,-71,0,-1,100*,117*,27,106*
C[C@@H]1CCCCO[C@H](CN(C)Cc2ccccc2)[C@H](C)CN([C@H](C)CO)C(=O)c2cc(NC(=O)Nc3ccc4c(c3)OCO4)ccc2O1,98*,-78,5,1,106*,91,12,52*
C[C@@H]1CN([C@@H](C)CO)C(=O)c2cc(C#Cc3ccccn3)cnc2O[C@H]1CN(C)Cc1ccncc1,?,22,0,0,108*,56,17,17
CN(C)C(=O)c1cccc(-c2ccc3c(c2)[C@@H]2[C@@H](CCN2C(=O)C2CC2)[C@@H](CO)N3)c1,106*,-27,2,/,99*,77,-4,-1
CO[C@H]1CN(C)C(=O)c2cc(NC(C)=O)ccc2OC[C@H](C)N(C(=O)C2CCC2)C[C@H]1C,14,/,1,0,/,/,/,/
COc1ccc(S(=O)(=O)Nc2ccc3c(c2)C(=O)N([C@H](C)CO)C[C@@H](C)[C@H](CN(C)S(=O)(=O)c2ccc(F)cc2)O3)cc1,39,10,-1,/,/,/,/,/
C[C@@H]1CCCCO[C@H](CN(C)S(=O)(=O)c2cccs2)[C@@H](C)CN([C@H](C)CO)C(=O)c2cc(NC(=O)Nc3ccc(F)cc3)ccc2O1,-18,-45,5,/,/,/,/,/
Cn1cnc(S(=O)(=O)N2CC[C@@H]3[C@@H](CO)Nc4ccc(-c5ccccc5)cc4[C@@H]32)c1,104*,-46,-2,/,96*,86,-13,-8
O=C(Nc1cccc(F)c1)N1CCCCN2[C@H](CO)[C@H](c3ccc(-c4ccccc4F)cc3)[C@@H]2C1,107*,8,1,/,96*,91,19,59*
C[C@H]1CCCCO[C@H](CN(C)C(=O)CCC(F)(F)F)[C@@H](C)CN([C@@H](C)CO)C(=O)c2cc(NS(=O)(=O)c3ccc(Cl)cc3)ccc2O1,75,-45,-1,/,/,/,/,/
CCC(=O)N1CC[C@@H]2[C@H]1c1cc(C#Cc3cccc(F)c3)ccc1N(C)[C@H]2CO,101,-48,0,/,/,/,/,/
C[C@H](CO)N1C[C@H](C)[C@@H](CN(C)C(=O)Nc2ccc(F)cc2)Oc2cc(-c3ccncc3)ccc2S1(=O)=O,93,-32,0,-1,/,/,/,/
CN(C)C(=O)C[C@@H]1CC[C@@H]2[C@H](COc3ccc(NC(=O)c4cnccn4)cc3C(=O)N2C)O1,-41,13,1,/,/,/,/,/
CC(C)NC[C@@H]1[C@H](c2ccc(C3=CCCCC3)cc2)[C@H](CO)N1C(=O)NC(C)C,121*,-41,-1,/,106*,98*,29,105*
Cc1ccccc1C(=O)NCCc1nc2ccccc2[nH]1,/,/,/,1,/,/,/,/
CN(C)C(=O)C[C@H]1C[C@@H]2c3cc(NS(=O)(=O)c4ccc(F)cc4)ccc3O[C@@H]2[C@H](CO)O1,35,26,2,0,/,/,/,/
CO[C@@H](CN(C)C(=O)Nc1ccc(F)cc1)[C@H](C)CN(Cc1ccccc1Cl)[C@H](C)CO,-78,-16,0,0,/,/,/,/
CN(C)C(=O)c1cccc(-c2ccc([C@H]3[C@@H](CO)N(C(=O)C4CCC4)[C@H]3C#N)cc2)c1,104*,-52,-1,/,72,32,11,10
C[C@H]1CCCCO[C@H](CN(C)S(=O)(=O)c2cccs2)[C@@H](C)CN([C@@H](C)CO)C(=O)c2cc(NC(=O)Nc3ccccc3)ccc2O1,107*,/,-1,-6,106*,36,3,27*
SMILES,T cruzi growth-1,Pf Dd2 inh,KDM4C inh,IDH1 R132H inh,T cruzi growth-2,T cruzi growth-3,NIH3T3 tox,3T3 cytotox 2
COc1ccc(S(=O)(=O)N2CC[C@H]3[C@@H](CO)N(C)c4ccc(-c5ccccc5F)cc4[C@H]32)cc1,114*,-48,0,/,112*,86,17,25
COc1cccc(-c2ccc3c(c2)O[C@H](CN(C)C(=O)C2CCCCC2)[C@H](C)CN([C@@H](C)CO)S3(=O)=O)c1,117*,-3,-1,/,103*,88,23,89*
C[C@H](CO)N1C[C@H](C)[C@H](CN(C)C(=O)Nc2ccc3c(c2)OCO3)OCCCC[C@H](C)Oc2ccc(NC(=O)Nc3ccccc3)cc2C1=O,114*,9,-1,/,112*,55,-15,-20
COc1cccc(C#Cc2ccc3c(c2)O[C@@H](CN(C)S(=O)(=O)c2ccccc2F)[C@H](C)CN([C@@H](C)CO)S3(=O)=O)c1,123*,-72,-2,1,109*,98*,23,42*
C[C@H](CO)N1C[C@H](C)[C@H](CN(C)C(=O)Nc2ccc3c(c2)OCO3)Oc2ncc(C#Cc3ccc(C(F)(F)F)cc3)cc2C1=O,?,-60,-1,2,100*,?,26,106*
CN(C)c1ccc2c(c1)[C@H]1C[C@H](CC(=O)NCCc3ccccc3)O[C@H](CO)[C@H]1O2,54,-68,18,-11,/,/,/,/
COc1ccccc1-c1ccc2c(c1)[C@@H]1[C@@H](CCN1C(=O)C1CC1)[C@H](CO)N2,?,3,1,/,107*,?,-16,-28
O=C(C[C@@H]1CC[C@H]2[C@@H](COC[C@H](O)CN2S(=O)(=O)c2cccc(Cl)c2)O1)Nc1ccc(-c2ccccc2)cc1,?,-2,-3,/,110*,72,22,105*
